Measurements taken from ChEMBL document CHEMBL4364294 (J Med Chem, 2019).

Assays:
[1] = Intrinsic clearance in human liver microsomes; assay type: ADME, Microsome; conditions: read-out: CLH
[2] = Aqueous solubility of the compound at pH 1; assay type: physicochemical
[3] = Aqueous solubility of the compound at pH 6.5; assay type: physicochemical
[4] = Aqueous solubility of the compound at pH 7.4; assay type: physicochemical
[5] = Stability in human microsomes assessed as parent compound remaining after 90 mins in presence of phase 1 and 2 metabolic cofactors; assay type: ADME, Microsome; conditions: read-out: Stability
[6] = Stability in rat microsomes assessed as parent compound remaining after 90 mins in presence of phase 1 and 2 metabolic cofactors; assay type: ADME, Microsome; conditions: read-out: Stability
[7] = Permeability across apical to basolateral side in human Caco2 cells; assay type: ADME, cell-based; conditions: Caco-2, read-out: permeability
[8] = Permeability across basolateral to apical side in human Caco2 cells; assay type: ADME, cell-based; conditions: Caco-2, read-out: permeability
[9] = Clearance in Sprague-Dawley rat at 10 mg/kg, iv administered as single dose; assay type: ADME, organism-based; conditions: in vivo
Method in brief: (§1)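 Sprague-Dawley rats were given single doses, intravenous at 10–50 mg/kg or oral at 10, 25 and 50 mg/kg. Plasma PK parameters were CL, AUC0-inf, t1/2, Cmax and %F.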

[10] = Clearance in Sprague-Dawley rat at 25 mg/kg, iv administered as single dose; assay type: ADME, organism-based; conditions: in vivo; method in brief: as §1
[11] = Clearance in Sprague-Dawley rat at 50 mg/kg, iv administered as single dose; assay type: ADME, organism-based; conditions: in vivo; method in brief: as §1
[12] = AUC (0 to infinity) in Sprague-Dawley rat at 10 mg/kg, iv administered as single dose; assay type: ADME, organism-based; set-up: dose 10 mg/kg, time infinity, route intravenous; conditions: in vivo; method in brief: as §1
[13] = AUC (0 to infinity) in Sprague-Dawley rat at 25 mg/kg, iv administered as single dose; assay type: ADME, organism-based; set-up: dose 25 mg/kg, route intravenous, time infinity; conditions: in vivo; method in brief: as §1
[14] = AUC (0 to infinity) in Sprague-Dawley rat at 50 mg/kg, iv administered as single dose; assay type: ADME, organism-based; set-up: dose 50 mg/kg, time infinity, route intravenous; conditions: in vivo; method in brief: as §1
[15] = AUC (0 to infinity) in Sprague-Dawley rat at 10 mg/kg, po administered as single dose; assay type: ADME, organism-based; set-up: dose 10 mg/kg, route oral, time infinity; conditions: in vivo; method in brief: as §1
[16] = AUC (0 to infinity) in Sprague-Dawley rat at 25 mg/kg, po administered as single dose; assay type: ADME, organism-based; set-up: dose 25 mg/kg, time infinity, route oral; conditions: in vivo; method in brief: as §1
[17] = AUC (0 to infinity) in Sprague-Dawley rat at 50 mg/kg, po administered as single dose; assay type: ADME, organism-based; set-up: dose 50 mg/kg, route oral, time infinity; conditions: in vivo; method in brief: as §1
[18] = Half life in Sprague-Dawley rat at 10 mg/kg, iv administered as single dose; assay type: ADME, organism-based; conditions: in vivo; method in brief: as §1
[19] = Half life in Sprague-Dawley rat at 25 mg/kg, iv administered as single dose; assay type: ADME, organism-based; conditions: in vivo
Method in brief: (§2)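 Sprague-Dawley rats each received one dose of drug, either iv across 10-50 mg/kg or orally at 10, 25 and 50 mg/kg. Plasma pharmacokinetics covered CL, AUC0-inf, t1/2, Cmax and Tmax. Oral bioavailability (%F) was obtained from the oral and iv exposures.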

[20] = Half life in Sprague-Dawley rat at 50 mg/kg, iv administered as single dose; assay type: ADME, organism-based; conditions: in vivo; method in brief: as §2
[21] = Half life in Sprague-Dawley rat at 10 mg/kg, po administered as single dose; assay type: ADME, organism-based; conditions: in vivo; method in brief: as §2
[22] = Half life in Sprague-Dawley rat at 25 mg/kg, po administered as single dose; assay type: ADME, organism-based; conditions: in vivo; method in brief: as §2
[23] = Half life in Sprague-Dawley rat at 50 mg/kg, po administered as single dose; assay type: ADME, organism-based; conditions: in vivo; method in brief: as §2
[24] = Cmax in Sprague-Dawley rat at 10 mg/kg, po administered as single dose; assay type: ADME, organism-based; set-up: dose 10 mg/kg, route oral; conditions: in vivo; method in brief: as §1
[25] = Cmax in Sprague-Dawley rat at 25 mg/kg, po administered as single dose; assay type: ADME, organism-based; set-up: dose 25 mg/kg, route oral; conditions: in vivo; method in brief: as §1
[26] = Cmax in Sprague-Dawley rat at 50 mg/kg, po administered as single dose; assay type: ADME, organism-based; set-up: dose 50 mg/kg, route oral; conditions: in vivo; method in brief: as §1
[27] = Oral bioavailability in Sprague-Dawley rat at 25 mg/kg administered as single dose; assay type: ADME, organism-based; conditions: in vivo; method in brief: as §2
[28] = Oral bioavailability in Sprague-Dawley rat at 50 mg/kg administered as single dose; assay type: ADME, organism-based; conditions: in vivo; method in brief: as §2
[29] = Clearance in C57Bl6 mouse at 10 mg/kg, iv administered as single dose; assay type: ADME, organism-based; conditions: in vivo
Method in brief: (§3)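 C57Bl/6 mice were given single intravenous or oral doses (oral at 10 and 100 mg/kg). Plasma PK parameters were CL, AUC0-inf, t1/2, Cmax and %F.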

[30] = Clearance in C57Bl6 mouse at 50 mg/kg, iv administered as single dose; assay type: ADME, organism-based; conditions: in vivo; method in brief: as §3
[31] = AUC (0 to infinity) in C57Bl6 mouse at 10 mg/kg, iv administered as single dose; assay type: ADME, organism-based; set-up: dose 10 mg/kg, time infinity, route intravenous; conditions: in vivo; method in brief: as §3
[32] = AUC (0 to infinity) in C57Bl6 mouse at 50 mg/kg, iv administered as single dose; assay type: ADME, organism-based; set-up: dose 50 mg/kg, route intravenous, time infinity; conditions: in vivo; method in brief: as §3
[33] = AUC (0 to infinity) in C57Bl6 mouse at 10 mg/kg, po administered as single dose; assay type: ADME, organism-based; set-up: dose 10 mg/kg, time infinity, route oral; conditions: in vivo; method in brief: as §3
[34] = AUC (0 to infinity) in C57Bl6 mouse at 100 mg/kg, po administered as single dose; assay type: ADME, organism-based; set-up: dose 100 mg/kg, time infinity, route oral; conditions: in vivo; method in brief: as §3
[35] = Half life in C57Bl6 mouse at 10 mg/kg, iv administered as single dose; assay type: ADME, organism-based; conditions: in vivo; method in brief: as §3
[36] = Half life in C57Bl6 mouse at 50 mg/kg, iv administered as single dose; assay type: ADME, organism-based; conditions: in vivo; method in brief: as §3

predicted hepatic clearance [1]: 8.52 mL/min/kg
solubility [2]: > 200 µM
solubility [3]: > 200 µM
solubility [4]: > 200 µM
remaining at […] [5]: > 85%
remaining at […] [6]: > 85%
Papp A→B [7]: 22.7 ×10⁻⁶ cm/s
Papp B→A [8]: 35 ×10⁻⁶ cm/s
clearance [9]: 44.6 mL/min/kg
clearance [10]: 32 mL/min/kg
clearance [11]: 23.2 mL/min/kg
AUC(0-inf) [12]: 3930 ng·h/mL
AUC(0-inf) [13]: 13400 ng·h/mL
AUC(0-inf) [14]: 35000 ng·h/mL
AUC(0-inf) [15]: 1630 ng·h/mL
AUC(0-inf) [16]: 7980 ng·h/mL
AUC(0-inf) [17]: 15400 ng·h/mL
half-life [18]: 1.44 h
half-life [19]: 1.25 h
half-life [20]: 1 h
half-life [21]: 1.05 h
half-life [22]: 1.15 h
half-life [23]: 1.06 h
Cmax [24]: 1560 ng/mL
Cmax [25]: 6420 ng/mL
Cmax [26]: 10000 ng/mL
bioavailability [27]: 60.4%
bioavailability [28]: 44.1%
clearance [29]: 27.5 mL/min/kg
clearance [30]: 25 mL/min/kg
AUC(0-inf) [31]: 6130 ng·h/mL
AUC(0-inf) [32]: 34600 ng·h/mL
AUC(0-inf) [33]: 3780 ng·h/mL
AUC(0-inf) [34]: 60200 ng·h/mL
half-life [35]: 3.9 h
half-life [36]: 3 h
Compound: O[C@H](C[C@H]1c2c(F)cccc2-c2cncn21)[C@H]1CC[C@H](O)CC1 [NAVOXIMOD]
